Results published in ChEMBL document CHEMBL4145661, “H2O2/Peroxynitrite-Activated Hydroxamic Acid HDAC Inhibitor Prodrugs Show Antileukemic Activities against AML Cells” (ACS Med Chem Lett, 2018).
Calls of active or inactive are those of the source. No cut-off for these calls is given here.

What was measured:
[1] = tested on: MV4-11; experiment: Cytotoxicity against human MV4-11 cells assessed as reduction in cell viability at 0.05 to 0.5 uM cotreated with up to 500 nM of 4-CPA measured after 72 hrs by MTT assay; type: functional, cell-based
[2] = tested on: PBMC; experiment: Cytotoxicity against human PBMC assessed as reduction in cell viability after 72 hrs by MTT assay; type: functional, cell-based
Summary of the method: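 Peripheral blood mononuclear cells from two healthy donors, viability measured by MTT assay.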

[3] = tested on: MV4-11; experiment: Cytotoxicity against human MV4-11 cells assessed as reduction in cell viability up to 10 uM after 72 hrs by MTT assay; type: functional, cell-based
[4] = tested on: U-937; experiment: Cytotoxicity against human U937 cells assessed as reduction in cell viability after 72 hrs by MTT assay; conditions: U-937, 72 h
[5] = tested on: MV4-11; experiment: Cytotoxicity against human MV4-11 cells assessed as reduction in cell viability after 72 hrs by MTT assay; conditions: MV4-11, 72 h
[6] = target: T1, Histone deacetylase (Homo sapiens) (UniProt Q13547+O15379+Q9UBN7+Q92769+Q9UQL6+Q8WUI4+Q9BY41+Q96DB2+P56524+Q9UKV0+Q969S8); experiment: Inhibition of HDAC in human MV4-11 cells assessed as increase in acetylation of alpha-tubulin after 6 hrs by Western blot analysis; type: cell-based
Summary of the method: (§1)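 Western blot of MV4-11 cells after 6 h exposure at the indicated concentrations, probing acetyl-histone H4 and acetyl-α-tubulin. Densitometry normalized to GAPDH, fold change relative to SAHA treatment. Blot representative of three experiments.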

[7] = target: T1, Histone deacetylase (Homo sapiens); experiment: Inhibition of HDAC in human MV4-11 cells assessed as increase in acetylation of histone H4 after 6 hrs by Western blot analysis; type: cell-based; summary of the method: as §1
[8] = target: T1, Histone deacetylase (Homo sapiens); experiment: Inhibition of HDAC in human U937 cells assessed as increase in acetylation of alpha-tubulin after 6 hrs by Western blot analysis; type: cell-based
[9] = target: T1, Histone deacetylase (Homo sapiens); experiment: Inhibition of HDAC in human U937 cells assessed as increase in acetylation of histone H4 after 6 hrs by Western blot analysis; type: cell-based
[10] = target: T1, Histone deacetylase (Homo sapiens); experiment: Inhibition of HDAC in human PBMC assessed as increase in acetylation of histone H4 at 5 to 10 uM after 6 hrs by Western blot analysis; type: cell-based
Summary of the method: (§2)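 Peripheral blood mononuclear cells from one healthy donor, treated at 5 and 10 μM and compared against vehicle control. Acetyl-histone H4 and acetyl-α-tubulin assessed by Western blot.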

[11] = target: T1, Histone deacetylase (Homo sapiens); experiment: Inhibition of HDAC in human PBMC assessed as increase in acetylation of alpha-tubulin at 5 to 10 uM after 6 hrs by Western blot analysis; type: cell-based; summary of the method: as §2
[12] = Chemical stability of the compound in PBS at 100 uM at pH 7.4 after 72 hrs at 37 degC in presence of GSH by HPLC method; type: physicochemical; conditions: buffer, pH 7.4, 72 h
[13] = tested on: MV4-11; experiment: Cytotoxicity against human MV4-11 cells assessed as reduction in cell viability at 2.5 uM pretreated with GSH for 2 hrs followed by compound addition measured after 72 hrs by MTT assay; type: functional, cell-based
[14] = tested on: MV4-11; experiment: Cytotoxicity against human MV4-11 cells assessed as reduction in cell viability at 2.5 uM pretreated with GSHEE for 2 hrs followed by compound addition measured after 72 hrs by MTT assay; type: functional, cell-based
[15] = tested on: MV4-11; experiment: Cytotoxicity against human MV4-11 cells assessed as reduction in cell viability at 2.5 uM pretreated with catalase for 2 hrs followed by compound addition measured after 72 hrs by MTT assay; type: functional, cell-based
[16] = tested on: MV4-11; experiment: Cytotoxicity against human MV4-11 cells assessed as reduction in cell viability at 2.5 uM pretreated with SOD for 2 hrs followed by compound addition measured after 72 hrs by MTT assay; type: functional, cell-based
[17] = tested on: MV4-11; experiment: Cytotoxicity against human MV4-11 cells assessed as reduction in cell viability at 2.5 uM pretreated with LPS for 2 hrs followed by compound addition measured after 72 hrs by MTT assay; type: functional, cell-based
[18] = tested on: MV4-11; experiment: Cytotoxicity against human MV4-11 cells assessed as reduction in cell viability at 2.5 uM pretreated with BSO for 2 hrs followed by compound addition measured after 72 hrs by MTT assay; type: functional, cell-based
[19] = tested on: MV4-11; experiment: Potentiation of cytarabine-induced cytotoxicity against human MV4-11 cells assessed as reduction in cell viability at 2.5 uM after 72 hrs by MTT assay; type: functional, cell-based
Summary of the method: (§3)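 MV4-11 cells given prodrug (2.5 or 0.5 μM) with cytarabine for 72 h. Viability by MTT; mean ± SD, n = 6.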

[20] = tested on: MV4-11; experiment: Potentiation of cytarabine-induced cytotoxicity against human MV4-11 cells assessed as increase in cleaved caspase 3 level at 2.5 uM after 24 hrs by Western blot analysis; type: functional, cell-based
Summary of the method: (§4)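 MV4-11 cells exposed 24 h to prodrug (2.5 or 0.5 μM) and/or cytarabine (0.5 μM). Cleaved caspase-3 and cleaved PARP-1 detected by Western blot.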

[21] = tested on: MV4-11; experiment: Potentiation of cytarabine-induced cytotoxicity against human MV4-11 cells assessed as increase in cleaved PARP level at 2.5 uM after 24 hrs by Western blot analysis; type: functional, cell-based; summary of the method: as §4
[22] = tested on: U-937; experiment: Cytotoxicity against human U937 cells assessed as reduction in cell viability at 0.25 to 2.5 uM after 72 hrs by MTT assay; type: functional, cell-based
[23] = tested on: MV4-11; experiment: Potentiation of cytarabine-induced cytotoxicity against human MV4-11 cells assessed as reduction in cell viability at 0.5 uM after 72 hrs by MTT assay; type: functional, cell-based; summary of the method: as §3
[24] = tested on: MV4-11; experiment: Potentiation of cytarabine-induced cytotoxicity against human MV4-11 cells assessed as increase in cleaved caspase 3 level at 0.5 uM after 24 hrs by Western blot analysis; type: functional, cell-based; summary of the method: as §4
[25] = tested on: MV4-11; experiment: Potentiation of cytarabine-induced cytotoxicity against human MV4-11 cells assessed as increase in cleaved PARP level at 0.5 uM after 24 hrs by Western blot analysis; type: functional, cell-based; summary of the method: as §4
[26] = tested on: MV4-11; experiment: Cytotoxicity against human MV4-11 cells assessed as reduction in cell viability at 0.25 to 1 uM cotreated with 4-CPA measured after 72 hrs by MTT assay; type: functional, cell-based
[27] = target: T1, Histone deacetylase (Homo sapiens); conditions: at 1 µM

## O=C(CCCCCCC(=O)Nc1ccccc1)NO
[1]
  Activity: inactive
[2]
  Activity: Active

## O=C(CCCCCCC(=O)Nc1ccccc1)NCCc1ccc(B(O)O)cc1
[3]
  Activity: inactive

## O=C(CCCCCCC(=O)Nc1ccccc1)NOCc1ccc(B(O)O)cc1
[4]
  IC50: 6.13 µM
[5]
  IC50: 3.07 µM
[6]
  inhibition: Dose-dependent effect
[7]
  inhibition: Dose-dependent effect
[8]
  inhibition: Dose-dependent effect
[9]
  inhibition: Dose-dependent effect
[10]
  inhibition: inactive
[11]
  inhibition: inactive
[2]
  IC50: > 10 µM
[12]
  Stability: Stable
[13]
  Activity: inactive
[14]
  Activity: inactive
[15]
  Activity: inactive
[16]
  Activity: Active
[17]
  Activity: Active
[18]
  Activity: Active
[19]
  Activity: Active
[20]
  Activity: Active
[21]
  Activity: Active

## COC(=O)CCCCCCOc1c(OC)cc(/C=C/C(=O)N2CCC=CC2=O)cc1OC
[22]
  Activity: inactive

## COc1cc(/C=C/C(=O)N2CCC=CC2=O)cc(OC)c1OCCCCCCC(=O)NOCc1ccc(B(O)O)cc1
[4]
  IC50: 1.61 µM
[5]
  IC50: 0.7 µM
[6]
  inhibition: Dose-dependent effect
[7]
  inhibition: Dose-dependent effect
[8]
  inhibition: Dose-dependent effect
[9]
  inhibition: Dose-dependent effect
[10]
  inhibition: inactive
[11]
  inhibition: inactive
[2]
  IC50: 7.6 to 10 µM
[23]
  Activity: Active
[24]
  Activity: Active
[25]
  Activity: Active

## CC(=O)Oc1ccc(CCl)cc1
[5]
  IC50: 1.13 µM

## COc1cc(/C=C/C(=O)N2CCC=CC2=O)cc(OC)c1OCCCCCCC(=O)NO
[26]
  Activity: Active
[27]
  inhibition: 32%
